Reference: ChEMBL document CHEMBL2311425, “Histone deacetylase (HDAC) inhibitors with a novel connecting unit linker region reveal a selectivity profile for HDAC4 and HDAC5 with improved activity against chemoresistant cancer cells” (J Med Chem, 2013)

Key:
[1] = target: T1, Histone deacetylase 8 (Homo sapiens, UniProt Q9BY41); experiment: Inhibition of human HDAC8 by fluorescence assay
T1 sequence (Q9BY41 whole entry): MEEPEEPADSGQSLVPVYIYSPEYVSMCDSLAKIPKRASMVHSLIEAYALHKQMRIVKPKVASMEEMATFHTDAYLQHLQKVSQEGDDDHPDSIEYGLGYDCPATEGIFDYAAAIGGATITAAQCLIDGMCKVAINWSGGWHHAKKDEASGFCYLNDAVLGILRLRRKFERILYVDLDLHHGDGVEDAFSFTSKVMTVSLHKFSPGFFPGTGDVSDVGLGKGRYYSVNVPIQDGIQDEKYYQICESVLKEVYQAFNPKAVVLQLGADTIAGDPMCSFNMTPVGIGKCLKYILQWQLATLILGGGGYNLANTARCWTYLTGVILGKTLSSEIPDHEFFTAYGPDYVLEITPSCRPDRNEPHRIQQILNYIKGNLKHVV

[2] = tested on: CAL-27; experiment: Potentiation of 1 uM cisplatin-induced toxicity in 1 uM cisplatin resistant human CAL27 cells at 0.25 uM pretreated for 48 hrs followed by 1 uM cisplatin treatment by MTT assay; format: functional
[3] = tested on: MDA-MB-231; experiment: Potentiation of 40 uM cisplatin-induced toxicity in 1 uM cisplatin resistant human MDA-MB-231 cells at 1.5 uM pretreated for 48 hrs followed by 1 uM cisplatin treatment by MTT assay; format: functional
[4] = tested on: CAL-27; experiment: Potentiation of 1 uM cisplatin-induced toxicity in 1 uM cisplatin resistant human CAL27 cells at 1.5 uM pretreated for 48 hrs followed by 1 uM cisplatin treatment by MTT assay; format: functional
[5] = tested on: MDA-MB-231; experiment: Potentiation of 25 uM cisplatin-induced toxicity in 1 uM cisplatin resistant human MDA-MB-231 cells at 0.5 uM pretreated for 48 hrs followed by 1 uM cisplatin treatment by MTT assay; format: functional
[6] = tested on: MDA-MB-231; experiment: Potentiation of 40 uM cisplatin-induced toxicity in 1 uM cisplatin resistant human MDA-MB-231 cells at 0.25 uM pretreated for 48 hrs followed by 1 uM cisplatin treatment by MTT assay; format: functional
[7] = target: Histone deacetylase; experiment: Inhibition of HDAC in cisplatin resistant human CAL27 cells after 18 hrs by fluorescence assay; format: cell-based; details: cal-27
[8] = tested on: A2780; experiment: Cytotoxicity against human A2780 cells after 72 hrs by MTT assay; format: functional, cell-based; details: A2780, 72 h
[9] = tested on: KYSE-510; experiment: Potentiation of 0.75 uM cisplatin-induced toxicity in 0.5 uM cisplatin resistant human KYSE-510 cells at 1 uM pretreated for 48 hrs followed by 0.5 uM cisplatin treatment by MTT assay; format: functional
Outline: (§1)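 Cisplatin-resistant Kyse510 CisR (derived by weekly cycles of cisplatin over 24−30 weeks), grown in RPMI 1640 with 10% FCS at 37 °C, 5% CO₂. Test agent added 48 h before cisplatin, then 72 h further incubation. Viability by MTT (read at 544/690 nm) relative to untreated control wells. Combination index by Chou−Talalay method. Mean of three experiments.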

[10] = target: Histone deacetylase; experiment: Inhibition of HDAC in cisplatin resistant human A2780 cells after 18 hrs by fluorescence assay; format: cell-based
[11] = tested on: A2780; experiment: Potentiation of 20 uM cisplatin-induced toxicity in 5 uM cisplatin resistant human A2780 cells at 0.5 uM pretreated for 48 hrs followed by 5 uM cisplatin treatment by MTT assay; format: functional
[12] = tested on: KYSE-510; experiment: Potentiation of 0.5 uM cisplatin-induced toxicity in 0.5 uM cisplatin resistant human KYSE-510 cells at 0.5 uM pretreated for 48 hrs followed by 0.5 uM cisplatin treatment by MTT assay; format: functional
[13] = target: Histone deacetylase 5 (Homo sapiens, UniProt Q9UQL6); experiment: Inhibition of human HDAC5 by fluorescence assay
Histone deacetylase 5, sequence (Q9UQL6 whole entry): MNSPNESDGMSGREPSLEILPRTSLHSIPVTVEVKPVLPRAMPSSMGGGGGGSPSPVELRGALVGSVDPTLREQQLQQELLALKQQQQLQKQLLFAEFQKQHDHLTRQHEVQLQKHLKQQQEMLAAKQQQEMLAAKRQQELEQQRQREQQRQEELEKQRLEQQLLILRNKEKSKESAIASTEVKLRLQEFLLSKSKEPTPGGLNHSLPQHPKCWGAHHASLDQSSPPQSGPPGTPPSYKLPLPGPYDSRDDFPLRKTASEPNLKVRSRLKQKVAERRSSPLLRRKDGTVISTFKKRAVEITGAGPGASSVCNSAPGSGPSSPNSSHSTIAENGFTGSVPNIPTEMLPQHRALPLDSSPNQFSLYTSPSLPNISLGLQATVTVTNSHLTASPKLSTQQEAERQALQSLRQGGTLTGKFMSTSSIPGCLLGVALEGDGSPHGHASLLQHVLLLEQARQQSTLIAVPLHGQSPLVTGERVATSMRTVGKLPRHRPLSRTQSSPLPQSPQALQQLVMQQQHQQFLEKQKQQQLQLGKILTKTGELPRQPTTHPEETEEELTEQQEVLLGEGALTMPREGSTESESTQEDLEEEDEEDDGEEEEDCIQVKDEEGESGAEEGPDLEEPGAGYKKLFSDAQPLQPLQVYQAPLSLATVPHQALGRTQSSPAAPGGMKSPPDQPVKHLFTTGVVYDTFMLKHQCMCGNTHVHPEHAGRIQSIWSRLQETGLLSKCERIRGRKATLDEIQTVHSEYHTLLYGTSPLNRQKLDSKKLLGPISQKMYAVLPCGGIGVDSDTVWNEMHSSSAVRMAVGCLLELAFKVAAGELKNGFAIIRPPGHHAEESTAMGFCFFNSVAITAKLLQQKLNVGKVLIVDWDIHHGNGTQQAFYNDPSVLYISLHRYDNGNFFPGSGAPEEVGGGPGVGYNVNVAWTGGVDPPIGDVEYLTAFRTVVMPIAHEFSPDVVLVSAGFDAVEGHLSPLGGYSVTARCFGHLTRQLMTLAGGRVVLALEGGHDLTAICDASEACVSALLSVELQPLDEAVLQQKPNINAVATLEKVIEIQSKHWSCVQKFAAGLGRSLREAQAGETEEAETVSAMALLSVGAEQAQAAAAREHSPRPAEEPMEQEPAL

[14] = tested on: KYSE-510; experiment: Potentiation of 0.75 uM cisplatin-induced toxicity in 0.5 uM cisplatin resistant human KYSE-510 cells at 1.5 uM pretreated for 48 hrs followed by 0.5 uM cisplatin treatment by MTT assay; format: functional; outline: as §1
[15] = tested on: MDA-MB-231; experiment: Potentiation of […] cisplatin-induced toxicity in 1 uM cisplatin resistant human MDA-MB-231 cells at 0.25 uM pretreated for 48 hrs followed by 1 uM cisplatin treatment by MTT assay; format: functional
[16] = tested on: CAL-27; experiment: Potentiation of 10 uM cisplatin-induced toxicity in 1 uM cisplatin resistant human CAL27 cells at 1.5 uM pretreated for 48 hrs followed by 1 uM cisplatin treatment by MTT assay; format: functional
[17] = tested on: A2780; experiment: Potentiation of 20 uM cisplatin-induced toxicity in 5 uM cisplatin resistant human A2780 cells at 1 uM pretreated for 48 hrs followed by 5 uM cisplatin treatment by MTT assay; format: functional
[18] = tested on: A2780; experiment: Potentiation of 1 uM cisplatin-induced toxicity in 5 uM cisplatin resistant human A2780 cells at 1 uM pretreated for 48 hrs followed by 5 uM cisplatin treatment by MTT assay; format: functional
[19] = target: Histone deacetylase; experiment: Inhibition of HDAC in human A2780 cells after 18 hrs by fluorescence assay; format: cell-based
[20] = tested on: KYSE-510; experiment: Potentiation of 3.16 uM cisplatin-induced toxicity in 0.5 uM cisplatin resistant human KYSE-510 cells at 1 uM pretreated for 48 hrs followed by 0.5 uM cisplatin treatment by MTT assay; format: functional
[21] = tested on: A2780; experiment: Potentiation of 1 uM cisplatin-induced toxicity in 5 uM cisplatin resistant human A2780 cells at 1.5 uM pretreated for 48 hrs followed by 5 uM cisplatin treatment by MTT assay; format: functional
[22] = tested on: A2780; experiment: Potentiation of 1 uM cisplatin-induced toxicity in 5 uM cisplatin resistant human A2780 cells at 0.25 uM pretreated for 48 hrs followed by 5 uM cisplatin treatment by MTT assay; format: functional
[23] = target: Histone deacetylase; experiment: Inhibition of HDAC in cisplatin sensitive human KYSE-510 cells after 18 hrs by fluorescence assay; format: cell-based
[24] = tested on: CAL-27; experiment: Potentiation of 10 uM cisplatin-induced toxicity in 1 uM cisplatin resistant human CAL27 cells at 0.25 uM pretreated for 48 hrs followed by 1 uM cisplatin treatment by MTT assay; format: functional
[25] = tested on: A2780; experiment: Potentiation of 10 uM cisplatin-induced toxicity in 5 uM cisplatin resistant human A2780 cells at 1.5 uM pretreated for 48 hrs followed by 5 uM cisplatin treatment by MTT assay; format: functional
[26] = tested on: MDA-MB-231; experiment: Potentiation of cisplatin-induced toxicity in cisplatin resistant human MDA-MB-231 cells at 1 uM pretreated for 48 hrs followed by cisplatin treatment by MTT assay; format: functional
Outline: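 Resistant sublines pretreated 48 h with 1 μM HDAC inhibitor, then cisplatin over a concentration range for 72 h; MTT viability read at 544/690 nm. Cisplatin IC50 from four-parameter logistic fit of pooled data (≥3 experiments, triplicate); shift factor = IC50 of cisplatin alone divided by IC50 of the combination.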

In the case of `Cc1cc(C)cc(C(=O)NOCCCCCC(=O)NO)c1`, the IC50 [1] is reported as 1280 nM, the Activity [2] is reported as “Dose-dependent effect” and the “fractional inhibitory concentration index (FICI)” value [2] is reported as less than 0.2. The Activity [3] was “Dose-dependent effect”, the “fractional inhibitory concentration index (FICI)” value [3] was 0.84 and the Activity [4] was “Dose-dependent effect”. The “fractional inhibitory concentration index (FICI)” value [4] was 0.48, the Activity [5] was “Dose-dependent effect” and the “fractional inhibitory concentration index (FICI)” value [5] was 0.79. The Activity [6] was “Dose-dependent effect”, the IC50 [7] was 360 nM and the IC50 [8] was 490 nM. The Activity [9] was “Dose-dependent effect”, the “fractional inhibitory concentration index (FICI)” value [9] was 0.05 and the IC50 [10] was 320 nM. For the same molecule, the Activity [11] was “Dose-dependent effect”, the “fractional inhibitory concentration index (FICI)” value [11] was 0.58 and the Activity [12] was “Dose-dependent effect”. For the same molecule, the “fractional inhibitory concentration index (FICI)” value [12] was 0.13, the IC50 [13] was 4.22 nM and the Activity [14] was “Dose-dependent effect”. For the same molecule, the “fractional inhibitory concentration index (FICI)” value [14] was 0.05, the Activity [15] was “Dose-dependent effect” and the “fractional inhibitory concentration index (FICI)” value [15] was 0.9. For the same molecule, the Activity [16] was “Dose-dependent effect”, the “fractional inhibitory concentration index (FICI)” value [16] was 0.2 and the Activity [17] was “Dose-dependent effect”. The “fractional inhibitory concentration index (FICI)” value [17] was 0.49, the Activity [18] was “Dose-dependent effect” and the “fractional inhibitory concentration index (FICI)” value [18] was 0.82. The IC50 [19] was 650 nM, the Activity [20] was “Dose-dependent effect” and the “fractional inhibitory concentration index (FICI)” value [20] was 0.09. For the same molecule, the Activity [21] was “Dose-dependent effect”, the “fractional inhibitory concentration index (FICI)” value [21] was 0.97 and the Activity [22] was “Dose-dependent effect”. The IC50 [23] was 1000 nM, the Activity [24] was “Dose-dependent effect” and the “fractional inhibitory concentration index (FICI)” value [24] was 0.85. For the same molecule, the Activity [25] was “Dose-dependent effect”, the “fractional inhibitory concentration index (FICI)” value [25] was 0.68 and the Activity [26] was “Dose-dependent effect”. For the same molecule, the fold change (FC) [26] was 3.53.
